The test system of data set [1] is Bacillus cereus. Put plainly: Antibacterial activity against Bacillus cereus ATCC 10231 assessed as growth inhibition by agar dilution assay. The class given is functional.
The test system of data set [2] is Brevibacillus laterosporus. Put plainly: Antibacterial activity against Brevibacillus laterosporus ATCC 64 assessed as growth inhibition by agar dilution assay. The class given is functional. On the technique in general: In agar dilution, organisms are placed on agar that contains the substance at set levels.
Data set [3] in a line: Cytotoxicity against CHL cells assessed as cell viability at 0.256 mg/ml after 24 hrs by MTT assay. The class given is cell-based, Cricetulus griseus. Conditions: chinese hamster, read-out: Activity. An outline of the steps:
(§1)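 CHL fibroblasts seeded at about 5 × 10^4 cells/mL, incubated overnight at 37 °C, 5% CO2, then exposed to compound at different concentrations for 24 h. Viability read by MTT, absorbance at 570 nm, relative to cells in medium alone (100%). Triplicate.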
In general terms: Formazan colour is commonly taken as a measure of viable cells.

Data set [4] deals with Escherichia coli. Kind of data set: Antibacterial activity against Escherichia coli ATCC 25922 assessed as growth inhibition by agar dilution assay. The class given is functional. An outline of the steps: (§2)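 Agar dilution MIC per CLSI (aerobic and anaerobic methods); compounds dissolved in DMSO, reference antibiotics in sterile water. MIC taken as lowest concentration with no visible growth; determined at least twice on separate days, higher value reported. Clinical isolate ranges summarized as MIC50/MIC90.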

Data set [5] deals with Staphylococcus aureus. Put plainly: Antibacterial activity against Staphylococcus aureus ATCC 29213 assessed as growth inhibition by agar dilution assay. The class given is functional. An outline of the steps: as §2
Data set [6] deals with Staphylococcus aureus. Kind of data set: microbe, parasite or virus in culture. The class given is functional. The note with it: ATCC 6538.
The subject of data set [7] is Pseudomonas aeruginosa. Kind of data set: Antibacterial activity against Pseudomonas aeruginosa ATCC 27853 assessed as growth inhibition by agar dilution assay. The class given is functional. The gist of the method:
as §2

A short description of data set [8]: Cytotoxicity against CHL cells assessed as cell viability after 24 hrs by MTT assay. The class given is cell-based, Cricetulus griseus. The note with it: chinese hamster. The gist of the method: as §1
For data set [9], the system named is Bacteroides fragilis. Put plainly: Antibacterial activity against Bacteroides fragilis assessed as growth inhibition by agar dilution assay. The class given is functional. The gist of the method:
as §2

For data set [10], the system named is Bacteroides fragilis. Put plainly: Antibacterial activity against Bacteroides fragilis ATCC 25285 assessed as growth inhibition by agar dilution assay. The class given is functional. The gist of the method:
as §2

Data set [11] deals with Staphylococcus aureus. Put plainly: In vivo antibacterial activity against Staphylococcus aureus in New zealand rabbit keratitis model assessed as suppression of conjuctival congestion, conjuctival chemosis, infiltration, operative ulcer area and depth at 3 mg/ml administered topically every 4 hrs for four doses every day for 10 days starting 24 hrs post-infection by slit lamp biomicroscopy. The class given is functional, organism-based. An outline of the steps:
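NZW rabbits (2.0−3.0 kg), anesthetized with iv sodium pentobarbital 30 mg/kg, given intracorneal S. aureus (about 7.5 × 10^6 CFU) from an overnight LB culture. Starting 24 h post-infection, 30 μL drops applied topically per eye every 4 h, four doses daily (8 a.m.–8 p.m.), for 10 days, masked. Test compound in PEG–water (1:1). Slit-lamp biomicroscopy before and after.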

In data set [12] the test system is Streptococcus pneumoniae. Kind of data set: Antibacterial activity against Streptococcus pneumoniae ATCC 49619 assessed as growth inhibition by agar dilution assay. The class given is functional. The gist of the method: as §2
For data set [13], the system named is Streptococcus pneumoniae. Kind of data set: Antibacterial activity against Streptococcus pneumoniae assessed as growth inhibition by agar dilution assay. The class given is functional. The gist of the method: as §2
The subject of data set [14] is Pseudomonas aeruginosa. Put plainly: Antibacterial activity against Pseudomonas aeruginosa assessed as growth inhibition by agar dilution assay. The class given is functional. An outline of the steps: (§3)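 CLSI agar dilution MIC against aerobic and anaerobic strains. Test compounds were dissolved in DMSO and reference antibiotics in sterile water. MIC was taken as the lowest concentration showing no bacterial growth. Each MIC was determined at least twice on separate days, and the higher value was reported. E. coli PQ 37 was cultured in LA medium.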

Data set [15] has as its system Staphylococcus epidermidis. Kind of data set: Antibacterial activity against methicillin-sensitive Staphylococcus epidermidis assessed as growth inhibition by agar dilution assay. The class given is functional. An outline of the steps:
as §2

Data set [16] deals with Staphylococcus epidermidis. Kind of data set: Antibacterial activity against methicillin-resistant Staphylococcus epidermidis assessed as growth inhibition by agar dilution assay. The class given is functional. The gist of the method:
as §3

The subject of data set [17] is Staphylococcus aureus. Put plainly: Antibacterial activity against methicillin-sensitive Staphylococcus aureus assessed as growth inhibition by agar dilution assay. The class given is functional. The gist of the method: as §2
Data set [18] concerns Staphylococcus aureus. Kind of data set: Antibacterial activity against methicillin-resistant Staphylococcus aureus assessed as growth inhibition by agar dilution assay. The class given is functional. An outline of the steps: as §3

In brackets after ≈: the same amount, converted by molar mass. Activity calls are given as the source filed them. No cut-off for these calls is given here.

With `CN[C@H](CC(C)C)C(=O)N[C@H]1C(=O)N[C@@H](CC(N)=O)C(=O)N[C@H]2C(=O)N[C@H]3C(=O)N[C@H](C(=O)N[C@H](C(=O)O)c4cc(O)cc(O)c4-c4cc3ccc4O)[C@H](O)c3ccc(c(Cl)c3)Oc3cc2cc(c3O[C@@H]2O[C@H](CO)[C@@H](O)[C@H](O)[C@H]2O[C@H]2C[C@](C)(N)[C@H](O)[C@H](C)O2)Oc2ccc(cc2Cl)[C@H]1O.Cl` [VANCOMYCIN HYDROCHLORIDE], the MIC in [1] and in [2] was 2 µg/mL in each case.

`Cc1cc(O)c2c(c1)C(=O)c1c(Br)c(O)c(Br)c(O)c1C2=O`: the viability at 24 h, 0.256 mg/ml in [3] is > 75%. The MIC in [4] is > 256 µg/mL; in data set [1], 8 µg/mL (≈ 18.7 µM); in data set [5], 16 µg/mL (≈ 37.4 µM); in [6], 8 µg/mL (≈ 18.7 µM); in data set [7], > 256 µg/mL; in data set [2], 8 µg/mL (≈ 18.7 µM). For the same compound, the IC90 at 24 h in data set [8] turned out to be 128 µg/mL (≈ 299 µM).

With `Cc1c(Cl)c(O)c2c(c1Cl)C(=O)c1c(Cl)c(O)cc(O)c1C2=O`, the viability at 24 h, 0.256 mg/ml in [3] is > 75%. The MIC in data set [4] was > 256 µg/mL; in data set [1], 8 µg/mL (≈ 21.4 µM); in data set [5], 16 µg/mL (≈ 42.8 µM); in data set [6], 8 µg/mL (≈ 21.4 µM); in [7] it was > 256 µg/mL; in data set [2] it was 8 µg/mL (≈ 21.4 µM). Moreover, the IC90 at 24 h in data set [8] worked out at 256 µg/mL (≈ 685 µM).

On to `Cc1cc(O)c2c(c1)C(=O)c1c(Cl)c(O)c(I)c(O)c1C2=O`, for which the viability at 24 h, 0.256 mg/ml in [3] is > 75%. Besides, the MIC in data set [4] was > 256 µg/mL; in data set [1] it was 32 µg/mL (≈ 74.3 µM); in data set [5], 64 µg/mL (≈ 149 µM); in data set [6], 32 µg/mL (≈ 74.3 µM); in [7] it was > 256 µg/mL; in [2], 32 µg/mL (≈ 74.3 µM).

For `CCC[C@@H]1C[C@@H](C(=O)N[C@@H]([C@H]2O[C@H](SC)[C@H](OP(=O)(O)O)[C@@H](O)[C@H]2O)[C@H](C)Cl)N(C)C1` [CLINDAMYCIN PHOSPHATE], the results for the MIC in data set [9] and in data set [10] were 0.03 µg/mL and 0.5 µg/mL, respectively.

Turning to `CC1COc2c(N3CCN(C)CC3)c(F)cc3c(=O)c(C(=O)O)cn1c23` (stereo not drawn), in [11], the inhibition entry was “Active”.

In the case of `Cc1cc2c(c(O)c1I)C(=O)c1c(O)c(I)c(O)c(I)c1C2=O`, the viability at 24 h, 0.256 mg/ml in data set [3] is > 75%. The MIC in [4] was > 256 µg/mL; in data set [1], 8 µg/mL (≈ 12.3 µM); in [5], 16 µg/mL (≈ 24.7 µM); in data set [6], 8 µg/mL (≈ 12.3 µM); in data set [7] it was > 256 µg/mL; in data set [2] it was 8 µg/mL (≈ 12.3 µM). For the same compound, the concentration for an effect of 90% (IC90) at 24 h in [8] is 128 µg/mL (≈ 198 µM).

Take `CC1(C)S[C@@H]2[C@H](NC(=O)Cc3ccccc3)C(=O)N2[C@H]1C(=O)[O-].[Na+]` [PENICILLIN G SODIUM]: the MIC in [12] amounted to 0.25 µg/mL; in [13], 8 µg/mL.

On to `CCN1CCN(C(=O)N[C@@H](C(=O)N[C@@H]2C(=O)N3[C@@H]2SC(C)(C)[C@@H]3C(=O)[O-])c2ccccc2)C(=O)C1=O.[Na+]` [PIPERACILLIN SODIUM], for which the MIC in data set [14] amounted to 2 µg/mL; in [4], 4 µg/mL; in [7] it was 4 µg/mL.

For `Cc1cc(O)c2c(c1)C(=O)c1cc(O)c(I)c(O)c1C2=O`, in data set [3], the viability at 24 h, 0.256 mg/ml is > 75%. For the same compound, the MIC in data set [4] was > 256 µg/mL; in data set [1] it was 16 µg/mL (≈ 40.4 µM); in data set [5] it was 32 µg/mL (≈ 80.8 µM); in [6], 16 µg/mL (≈ 40.4 µM); in data set [7] it was > 256 µg/mL; in [2], 16 µg/mL (≈ 40.4 µM).

Regarding `CO[C@@]1(NC(=O)Cc2cccs2)C(=O)N2C(C(=O)[O-])=C(COC(N)=O)CS[C@@H]21.[Na+]` [CEFOXITIN SODIUM], the MIC in data set [15] stood at 1 µg/mL; in [16] it was 128 µg/mL; in data set [17], 0.5 µg/mL; in [5] it was 2 µg/mL; in data set [18] it was 128 µg/mL.

What is called IC90 is the point of the concentration-response curve where the effect stands at 90%.
